Measurements: article PMC3422576 (Science translational medicine, 2010)

What was measured:
[1] = system: Ptch+/−p53−/− medulloblastoma tumors; experiment: Ptch+/−p53−/− medulloblastoma allograft efficacy study in nude mice; type: in vivo, mouse
resistant tumor cells = experiment: Ex-vivo medulloblastoma proliferation assay; type: cell-based, mouse; conditions: cells freshly isolated from resistant tumors
Mouse Smo N223D = Mouse Smo N223D (Mus musculus, UniProt P56726, N223D); type: cell-based
In short: (§1)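 C3H10T1/2 cells transiently co-transfected with HA-tagged mouse Smo (wild-type or point mutant, in pcDNA3.1), a Gli-luciferase reporter and TK-driven renilla luciferase. Serial dilutions of test compound (0.001 to 10 μM final) added 24 h post-transfection. Firefly and renilla luciferase read by dual-luciferase assay after a further 24 h. Percent inhibition calculated relative to DMSO control.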

human Smo = human Smo (Homo sapiens, UniProt Q99835); experiment: Smo Agonist 1.5 displacement assay, human Smo; type: binding
human Smo, sequence (Q99835 28-787): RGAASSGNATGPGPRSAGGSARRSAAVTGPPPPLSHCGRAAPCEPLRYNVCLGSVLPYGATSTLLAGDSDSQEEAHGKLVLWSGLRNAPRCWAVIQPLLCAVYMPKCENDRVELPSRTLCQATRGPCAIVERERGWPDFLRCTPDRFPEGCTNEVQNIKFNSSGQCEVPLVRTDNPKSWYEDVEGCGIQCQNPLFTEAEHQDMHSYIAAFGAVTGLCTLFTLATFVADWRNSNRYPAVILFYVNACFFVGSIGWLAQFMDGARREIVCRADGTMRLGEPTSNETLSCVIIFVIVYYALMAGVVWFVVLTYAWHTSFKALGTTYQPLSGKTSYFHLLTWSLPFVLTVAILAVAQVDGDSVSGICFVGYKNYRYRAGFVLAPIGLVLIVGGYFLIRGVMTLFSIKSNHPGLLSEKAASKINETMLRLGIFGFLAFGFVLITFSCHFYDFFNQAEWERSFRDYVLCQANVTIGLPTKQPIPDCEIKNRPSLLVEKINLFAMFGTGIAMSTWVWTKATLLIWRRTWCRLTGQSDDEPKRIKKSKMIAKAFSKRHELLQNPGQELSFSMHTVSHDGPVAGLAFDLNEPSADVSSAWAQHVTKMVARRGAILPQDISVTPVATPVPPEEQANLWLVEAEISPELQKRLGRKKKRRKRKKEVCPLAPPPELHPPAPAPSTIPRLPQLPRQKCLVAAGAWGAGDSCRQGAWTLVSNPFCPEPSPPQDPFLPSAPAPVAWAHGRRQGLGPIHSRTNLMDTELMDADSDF

Gli1 mRNA = Gli1 mRNA in Ptch+/−p53−/− medulloblastoma allografts in nude mice; type: in vivo, mouse; conditions: oral, 20 mg/kg/day qd
Mouse Smo G457S = Mouse Smo G457S (Mus musculus, UniProt P56726, G457S); type: cell-based
Mouse Smo G457S, sequence (P56726 33-793 G457S): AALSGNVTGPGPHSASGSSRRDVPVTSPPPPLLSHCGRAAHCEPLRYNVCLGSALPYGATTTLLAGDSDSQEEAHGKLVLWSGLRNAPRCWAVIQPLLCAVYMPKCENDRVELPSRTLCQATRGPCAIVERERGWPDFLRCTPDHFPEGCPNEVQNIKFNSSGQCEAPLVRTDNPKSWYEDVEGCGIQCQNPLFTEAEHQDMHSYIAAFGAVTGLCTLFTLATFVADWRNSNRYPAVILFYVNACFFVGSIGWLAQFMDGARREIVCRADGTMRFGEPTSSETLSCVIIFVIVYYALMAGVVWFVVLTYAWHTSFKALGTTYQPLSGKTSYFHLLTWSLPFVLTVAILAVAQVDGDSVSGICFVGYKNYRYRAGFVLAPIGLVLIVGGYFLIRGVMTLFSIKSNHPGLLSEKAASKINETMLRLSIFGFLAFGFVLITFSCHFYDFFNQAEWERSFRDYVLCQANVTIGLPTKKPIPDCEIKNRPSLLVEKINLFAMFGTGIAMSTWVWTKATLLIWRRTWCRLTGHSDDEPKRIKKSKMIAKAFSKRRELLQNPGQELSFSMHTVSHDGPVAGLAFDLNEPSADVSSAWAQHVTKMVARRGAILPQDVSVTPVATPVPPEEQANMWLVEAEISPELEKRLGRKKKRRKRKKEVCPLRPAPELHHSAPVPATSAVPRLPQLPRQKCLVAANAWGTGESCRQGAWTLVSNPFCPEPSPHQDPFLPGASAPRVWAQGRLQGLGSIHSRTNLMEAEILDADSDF
In short: as §1

Mouse Smo Wild-type = Mouse Smo Wild-type (Mus musculus, UniProt P56726); type: cell-based
Mouse Smo Wild-type, sequence (P56726 33-793): as the sequence (P56726 33-793 G457S) above, with S425G counted along it
In short: as §1

Mouse Smo L225R = Mouse Smo L225R (Mus musculus, UniProt P56726, L225R); type: cell-based
Mouse Smo L225R, sequence (P56726 33-793 L225R): as the sequence (P56726 33-793 G457S) above, with L193R, S425G counted along it
In short: as §1

Mouse Smo D388N = Mouse Smo D388N (Mus musculus, UniProt P56726, D388N); type: cell-based
Mouse Smo D388N, sequence (P56726 33-793 D388N): as the sequence (P56726 33-793 G457S) above, with D356N, S425G counted along it
In short: as §1

[2] = system: Gli1, Ptch1, Ptch2 and CyclinD1 mRNA; experiment: Hh target gene mRNA in Ptch+/−Hic1+/− medulloblastoma allografts in nude mice; type: in vivo, mouse; conditions: Ptch+/−Hic1+/− allograft, oral, initial treatment
mouse Smo = mouse Smo (Mus musculus, UniProt P56726); experiment: Smo Agonist 1.5 displacement assay, mouse Smo; type: binding
mouse Smo, sequence (P56726 33-793): as the sequence (P56726 33-793 G457S) above, with S425G counted along it

Mouse Smo S391N = Mouse Smo S391N (Mus musculus, UniProt P56726, S391N); type: cell-based
Mouse Smo S391N, sequence (P56726 33-793 S391N): as the sequence (P56726 33-793 G457S) above, with S359N, S425G counted along it
In short: as §1

[3] = system: Ptch+/−Hic+/− medulloblastoma tumors; experiment: Ptch+/−Hic+/− medulloblastoma allograft efficacy study in nude mice; type: in vivo, mouse

Mouse Smo N223D, sequence (P56726 33-793 N223D): as the sequence (P56726 33-793 G457S) above, with N191D, S425G counted along it

## Nc1cc(C(F)(F)F)c(-c2cc(N3CCOCC3)nc(N3CCOCC3)n2)cn1 [NVP-BKM120, reference compound]
[1]; treatment of established NVP-LDE225 resistant tumors, data not shown
  tumor growth inhibition in established NVP-LDE225 resistant tumors: modest but not statistically significant tumor growth inhibition

## HhAntag
Resistant tumor cells
  growth of resistant tumor cells upon exposure: largely unaffected

## Cc1c(C(=O)Nc2ccc(N3C[C@@H](C)O[C@@H](C)C3)nc2)cccc1-c1ccc(OC(F)(F)F)cc1 [NVP-LDE225]
Mouse Smo N223D
  IC50: > 10000 nM
Human Smo
  IC50: 11 nM
Gli1 mRNA
  expression of Hh pathway target gene Gli1 in tumors: completely suppressed
Mouse Smo G457S
  IC50: 400 nM
Mouse Smo Wild-type
  IC50: 6 nM
Mouse Smo L225R
  IC50: > 10000 nM
Mouse Smo D388N
  IC50: > 10000 nM
[2]
  Gli1, Ptch1, Ptch2 and CyclinD1 mRNA expression in tumors: Pronounced inhibition
[1]; 10 mg/kg/day, Ptch+/−p53−/− allograft
  tumor growth: partial growth inhibition
Mouse Smo
  IC50: 12 nM
Mouse Smo S391N
  IC50: > 10000 nM
[3]; Ptch+/−Hic1+/− allograft, oral
  tumor response during initial treatment: tumor regression
[3]; Ptch+/−Hic+/− allograft, after 61 days of treatment, n=8, NVP-LDE225 80 mg/kg/day qd, NVP-BEZ235 40 mg/kg/day qd
  number of complete regressions: 1
